The results in this text go back to ChEMBL document CHEMBL1152276, “Substituted 2-imino-5-arylidenethiazolidin-4-one inhibitors of bacterial type III secretion” (J Med Chem, 2008).

Assay [1] is described as follows: Inhibition of Salmonella enterica serovar Typhimurium type 3 secretion system-mediated SipA protein secretion by Western blotting. Further details: species or system Salmonella enterica subsp. enterica serovar Typhimurium. The method in brief: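 Bacteria were grown 18 h in LB broth and pelleted, and culture supernates were 0.2 μm-filtered. Proteins were precipitated with 10% TCA on ice for 30 min, centrifuged, acetone-washed and resolved by SDS-PAGE. Western blots were probed with polyclonal anti-SipA. IC50 was calculated from percent inhibition of secreted SipA using at least 3 inhibitor concentrations.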

In assay [2] the test system is Salmonella enterica subsp. enterica serovar Typhimurium. Description: Inhibition of Salmonella enterica serovar Typhimurium type 3 secretion system-mediated SipA protein secretion at 1 uM by Western blotting. (In western blotting, separated proteins are transferred to a membrane and probed.)
Assay [3] concerns Salmonella typhimurium. Description: Growth inhibition of Salmonella enterica serovar Typhimurium ATCC 14028 up to 1 mM. The assay is classed as functional, organism-based. Particulars: Salmonella enterica subsp. enterica serovar Typhimurium. The method in brief:
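Aliquots (30 μL) of a 2 mL overnight culture were dosed with 0.1, 1.0, 2.0, 3.0, 6.0 or 15.0 μL of compound in DMSO. DMSO alone in LB served as the control.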

The source made the active and inactive calls. The rule behind the calls is not given here.

In assay [1], `O=C1/C(=C/c2ccc(Cl)cc2)S/C(=N\c2ccccc2)N1c1ccccc1` showed an IC50 of 322 µM. Consider `COc1ccc(N2C(=O)/C(=C/C3CCCCC3)S/C2=N\c2ccccc2)cc1`, for which the IC50 in assay [1] came out at 278 µM. The same measure, in the same setting: next, `CSc1ccc(/C=C2\S/C(=N\c3ccccc3)N(c3ccccc3)C2=O)cc1`: 26 µM; `COc1ccc(N2C(=O)/C(=C/c3cc(OC)c(O)c(OC)c3)S/C2=N\c2ccccc2)cc1`: 51 µM. On the same count and under the same terms, next, `COc1cc(/C=C2\S/C(=N\c3ccccc3)N([C@H](Cc3ccc(-c4ccccc4)cc3)C(=O)N[C@@H](CCCNC(=N)N)C(N)=O)C2=O)cc(OC)c1O`: 8 µM. On the same count and under the same terms, next, `COc1cc(/C=C2\S/C(=N\c3ccccc3)N(C(C)C(=O)N[C@@H](Cc3c[nH]c4ccccc34)C(N)=O)C2=O)cc(OC)c1O` (stereo in doubt; 44a): 30 µM; `COc1cc(/C=C2\S/C(=N\c3ccccc3)N([C@@H](CCC(=O)O)C(=O)N[C@@H](Cc3ccc(-c4ccccc4)cc3)C(N)=O)C2=O)cc(OC)c1O`: 50 µM; `COc1cc(/C=C2\S/C(=N\c3ccccc3)N(C(CCCN)C(=O)N[C@H](CC3CNc4ccccc43)C(N)=O)C2=O)cc(OC)c1O` (mixture of isomers): 52 µM.

`COc1cc(/C=C2\S/C(=N\c3ccccc3)N(C(Cc3ccc(-c4ccccc4)cc3)C(=O)N[C@@H](CCCN)C(N)=O)C2=O)cc(OC)c1O` (single isomer, unassigned) had an IC50 in assay [1] of 55 µM. The molecule `COc1cc(/C=C2\S/C(=N\c3ccccc3)N(CC(=O)O)C2=O)cc(OC)c1O` came in with an IC50 in assay [1] of 36 µM. Moreover, in assay [2], the outcome was Active.

`COc1ccc(/N=C2\S/C(=C\c3ccncc3)C(=O)N2c2ccccc2)cc1`: it took 137 µM to reach half-maximal inhibition in assay [1] (IC50). The same measure, in the same setting: next, `COc1cc(/C=C2\S/C(=N\c3ccccc3)N([C@@H](C)C(=O)N[C@@H](CCCN)C(N)=O)C2=O)cc(OC)c1O`: 16 µM; `COc1cc(/C=C2\S/C(=N\c3ccccc3)N(C(CCCN)C(=O)N[C@@H](CC3CNc4ccccc43)C(N)=O)C2=O)cc(OC)c1O` (mixture of isomers): 56 µM; `COc1cc(/C=C2\S/C(=N\c3ccccc3)N([C@@H](C)C(=O)N[C@@H](C)C(N)=O)C2=O)cc(OC)c1O`: 62 µM.

Regarding `COc1cc(/C=C2\S/C(=N\c3ccccc3)N(C(C)C(=O)N[C@@H](Cc3c[nH]c4ccccc34)C(N)=O)C2=O)cc(OC)c1O` (stereo in doubt; 44b), in assay [1], the midpoint of inhibition, the IC50, lay at 29 µM. Same read-out and setting: next, `COc1cc(/C=C2\S/C(=N\c3ccccc3)N([C@@H](C)C(=O)N[C@@H](Cc3ccc(O)cc3)C(N)=O)C2=O)cc(OC)c1O`: 112 µM.

Consider `COc1cc(/C=C2\S/C(=N\c3ccccc3)N([C@@H](Cc3ccc(-c4ccccc4)cc3)C(=O)N[C@@H](CCCNC(=N)N)C(N)=O)C2=O)cc(OC)c1O`, for which the IC50 in assay [1] came out at 3 µM. In assay [3], the result was inactive. The like results for `COc1cc(/C=C2\S/C(=N\c3ccccc3)N([C@@H](CCCN)C(=O)N[C@@H](Cc3ccc(-c4ccccc4)cc3)C(N)=O)C2=O)cc(OC)c1O` were, in that order, 13 µM and “inactive”. With `COc1cc(/C=C2\S/C(=N\c3ccccc3)N([C@H](C)C(=O)N[C@@H](CCCN)C(N)=O)C2=O)cc(OC)c1O`, the IC50 in assay [1] was 9 µM.

Consider `COc1ccc(N2C(=O)/C(=C/C(C)(C)C)S/C2=N\c2ccccc2)cc1`, for which the IC50 in assay [1] was 160 µM. Still for that read-out and setting: next, `COc1cc(/C=C2\S/C(=N\c3ccccc3)N([C@H](C)C(=O)N[C@@H](CCCNC(=N)N)C(N)=O)C2=O)cc(OC)c1O`: 38 µM; `COc1cc(/C=C2\S/C(=N\c3ccc(CN)cc3)N(c3ccccc3)C2=O)cc(OC)c1O`: 101 µM; `COc1cc(/C=C2\S/C(=N\c3ccccc3)N(C(CCCNC(=N)N)C(=O)N[C@@H](C)C(N)=O)C2=O)cc(OC)c1O` (stereo partly specified): 41 µM. Take `COc1cc(/C=C2\S/C(=N\c3ccccc3)N([C@@H](CCCNC(=N)N)C(=O)N[C@@H](Cc3ccc(-c4ccccc4)cc3)C(N)=O)C2=O)cc(OC)c1O`: inhibition in assay [1] was half-maximal at 50 µM (IC50).

For the molecule `COc1cc(/C=C2\S/C(=N\c3ccccc3)N([C@@H](C)C(=O)N[C@@H](CCCNC(=N)N)C(N)=O)C2=O)cc(OC)c1O`, in assay [1], the half-inhibitory concentration (IC50) was 77 µM. On the same count and under the same terms, next, `O=C1/C(=C/c2ccncc2)S/C(=N\c2ccccc2)N1c1ccccc1`: 376 µM. For the molecule `COc1cc(/C=C2\S/C(=N\c3ccccc3)N(c3ccc(CN)cc3)C2=O)cc(OC)c1O`, the IC50 in assay [1] is 52 µM. Also, the outcome in assay [3] was inactive. Consider `COc1cc(/C=C2\S/C(=N\c3ccccc3)N(CCCC(=O)O)C2=O)cc(OC)c1O`, for which the IC50 in assay [1] worked out at 66 µM. On to `COc1cc(/C=C2\S/C(=N\c3ccccc3)N(C(C(=O)N[C@@H](Cc3ccc(O)cc3)C(N)=O)C(C)C)C2=O)cc(OC)c1O` (stereo partly specified), for which, in assay [1], 52 µM corresponded to half-maximal inhibition (IC50).

On to `COc1cc(/C=C2\S/C(=N\c3ccccc3)N(C(CCCNC(=N)N)C(=O)N3Cc4ccccc4C[C@H]3C(N)=O)C2=O)cc(OC)c1O` (stereo partly specified), for which, in assay [1], the IC50 was 115 µM.

`CC(C)(C)/C=C1\S/C(=N\c2ccccc2)N(c2ccccc2)C1=O`: the IC50 in assay [1] was 244 µM. For the molecule `COc1cc(/C=C2\S/C(=N\c3ccccc3)N(c3ccccc3)C2=O)cc(OC)c1O`, in assay [1], the IC50 stood at 83 µM. In addition, the result in assay [3] was inactive.

As to `COc1cc(/C=C2\S/C(=N\c3ccccc3)N([C@@H](CCCN)C(=O)N[C@@H](C)C(N)=O)C2=O)cc(OC)c1O`, the IC50 in assay [1] was determined as 32 µM. As for `COc1cc(/C=C2\S/C(=N\c3ccccc3)N(CCCC(=O)OC(C)(C)C)C2=O)cc(OC)c1O`, in assay [1], the 50% inhibitory concentration (IC50) amounted to 4 µM. Besides, the outcome in assay [2] was Active. `COc1cc(/C=C2\S/C(=N\c3ccccc3)N(CCCCCCN)C2=O)cc(OC)c1O` returned an IC50 in assay [1] of 54 µM.

`COc1cc(/C=C2\S/C(=N\c3ccccc3)N(c3ccc(CNC(=O)OC(C)(C)C)cc3)C2=O)cc(OC)c1O` showed an IC50 in assay [1] of 45 µM. Further, the result in assay [3] was inactive. In assay [1], `O=C1/C(=C/C2CCCCC2)S/C(=N\c2ccccc2)N1c1ccccc1` registered an IC50 of 225 µM. Same read-out and setting: next, `COc1ccc(/C=C2\S/C(=N\c3ccccc3)N(c3ccccc3)C2=O)cc1OC`: 278 µM. In the case of `COc1cc(/C=C2\S/C(=N\c3ccccc3)N(C(CCCNC(=N)N)C(=O)N3CSC[C@H]3C(N)=O)C2=O)cc(OC)c1O` (stereo partly specified), half-maximal inhibition in assay [1] (IC50) was put at 65 µM.

Broadly, the IC50 is the concentration needed to halve the response being measured. A higher IC50 goes with weaker potency in that assay.
